Consider one compound from ChEMBL document CHEMBL4765333, “Novel NO-releasing scopoletin derivatives induce cell death via mitochondrial apoptosis pathway and cell cycle arrest” (Eur J Med Chem, 2020).

One may read the pIC50 as −log10 of the IC50, conventionally taken in molar units.

The structures appear in SMILES notation. pIC50: −log10 of the molar value. Activity calls are given as the source filed them. The rule behind the calls is not given here.

The test system of one series is A549. Put plainly: Anticancer activity against human A549 cells assessed as inhibition of cell proliferation measured after 48 hrs by MTT assay. It is filed as functional, cell-based. The following applies: A549, 48 h. An outline of the steps: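 Cells seeded at ~5,000/well, grown 24 h to partial monolayer, then exposed 48 h at 37°C, 5% CO2 to 0.5, 1, 2, 4, 10 and 20 µM (DMSO ≤0.1%). MTT final 0.5 mg/ml for 4 h, formazan dissolved in DMSO, A570. Survival expressed as % of untreated control; IC50 from dose-response curves; three independent experiments.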

The next series relates to L02. Put plainly: Cytotoxicity against human L02 cells assessed as reduction in cell viability measured after 48 hrs by MTT assay. The format is cell-based. The following applies: L02, 48 h. An outline of the steps: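 Cells seeded at ~5,000/well, grown 24 h to partial monolayer, then exposed 48 h at 37°C, 5% CO2 to 0.5, 1, 2, 4, 10 and 20 µM (DMSO ≤0.1%). MTT final 0.5 mg/ml for 4 h, formazan dissolved in DMSO, A570. Survival expressed as % of untreated control; IC50 from dose-response curves; three independent experiments. MDA-MB-231, MCF-7, HepG2 in DMEM; A549 and LO-2 in RPMI-1640; 10% FBS.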
(In general: Tetrazolium dyes change colour on reduction, which living cells bring about.)

The nature of series [1]: Prodrug release in human MDA-MB-231 cells assessed as increase in intracellular NO level at 1 to 10 uM measured after 2.5 hrs by DAF-FM DA reagent based scanning electron microscopy. The format is ADME, cell-based. The settings on record: mda-mb-231, 2.5 h, in the assay text read “laser scanning confocal microscopy” for “scanning electron microscopy”, dose 1-10 µM. The procedure, abridged: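 After 24 h growth at 5×10^4 cells/well, MDA-MB-231 cells loaded with DAF-FM DA (5 µM) 30 min at 37°C, 5% CO2, PBS-washed, then incubated 2.5 h with compound at 1 or 10 µM (scopoletin at 10 µM). NO fluorescence imaged by laser scanning confocal microscopy.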

In series [2] the test system is MDA-MB-231. Put plainly: Induction of apoptosis in human MDA-MB-231 cells after 24 hrs by Hoechst33342 staining based fluorescence inverted microscopic analysis. The format is functional, cell-based. The following applies: dose 0.5-1.5 µM. The procedure, abridged: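 MDA-MB-231 cells (5×10^4/well) attached 24 h, then treated 24 h with 0.5, 1 or 1.5 µM (DMSO vehicle control). Stained with Hoechst 33342 at 10 µg/ml for 5 min at 37°C in the dark, washed with PBS, and examined by inverted fluorescence microscopy for apoptotic nuclear morphology.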

The subject of series [3] is MDA-MB-231. Description: Induction of apoptosis in human MDA-MB-231 cells assessed as viable cells at 1 uM after 24 hrs by Annexin V/propidium iodide based flow cytometric analysis (reference value: 99%). The settings on record: read-out: Activity. The format is functional. An outline of the steps:
(§1)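 MDA-MB-231 cells (2×10^5/well) attached 24 h, then treated 24 h with 1, 1.5, 2 or 3 µM, DMSO as control. Cells harvested, PBS-washed, resuspended in binding buffer, stained with Annexin V and PI for 30 min at 37°C in the dark, and analysed by flow cytometry for quadrant percentages; three experiments.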

The subject of series [4] is MDA-MB-231. Description: Induction of apoptosis in human MDA-MB-231 cells assessed as early apoptotic cells at 1 uM after 24 hrs by Annexin V/propidium iodide based flow cytometric analysis (reference value: 0.94%). It is filed as functional. The procedure, abridged: as §1
Series [5] has as its system MDA-MB-231. Description: Induction of apoptosis in human MDA-MB-231 cells assessed as early apoptotic cells at 1.5 uM after 24 hrs by Annexin V/propidium iodide based flow cytometric analysis (reference value: 0.94%). The format is functional. The procedure, abridged: as §1
In general terms: A flow cytometer gives signals particle by particle.

Series [6] concerns MDA-MB-231. Put plainly: Induction of apoptosis in human MDA-MB-231 cells assessed as late apoptotic cells at 1.5 uM after 24 hrs by Annexin V/propidium iodide based flow cytometric analysis (reference value: 0.038%). The format is functional. The procedure, abridged: as §1
The subject of series [7] is MDA-MB-231. Put plainly: Induction of mitochondrial membrane potential depolarization in human MDA-MB-231 cells assessed as proportion of cells with depolarized MMP at 2 uM incubated for 18 hrs by JC-1 staining based flow cytometry (reference value: 0.72%). The format is functional.
Series [8] can be described thus: Induction of intracellular reactive oxygen species generation in human MDA-MB-231 cells assessed as proportion of FL1-H negative cells at 1 uM measured after 24 hrs by DCFH-DA staining based flow cytometry analysis (reference value: 52.2%). The format is functional, MDA-MB-23.
For series [9], the system named is MDA-MB-231. Description: Induction of intracellular reactive oxygen species generation in human MDA-MB-231 cells at 2 uM measured after 24 hrs by DCFH-DA staining based flow cytometry analysis relative to control. The format is functional. An outline of the steps: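 MDA-MB-231 cells at 2×10^5 cells/well, grown 24 h, exposed 24 h to compound (1, 1.5, 2 µM) or DMSO control. Cells then took up DCFH-DA for 30 min at 37°C in the dark, were PBS-washed, resuspended in serum-free medium and analysed by flow cytometry. Relative DCF level vs control; mean ± SD, n = 3.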

In series [10] the test system is MDA-MB-231. Put plainly: Induction of apoptosis in human MDA-MB-231 cells assessed as up-regulation of Bad expression at 1.5 to 6 uM measured after 8 hrs by Western blot analysis. The format is functional, cell-based. The following applies: dose 1.5-6 µM. The procedure, abridged: (§2)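 MDA-MB-231 cells (8×10^5 per 60 mm dish) attached 24 h, then exposed 8 h to 1.5, 3 or 6 µM, DMSO as control. Lysates quantified by BCA; 30 µg protein run on 4–20% SDS-PAGE, transferred to PVDF, probed for Bcl-2, Bax, Bad, cleaved caspase-9, cleaved caspase-3 and PARP, with ECL detection. Densitometric relative levels; three experiments.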
Background: Immunoblotting shows a protein as a band on a membrane.

In series [11] the test system is MDA-MB-231. Description: Induction of apoptosis in human MDA-MB-231 cells assessed as increase in cleaved caspase-3 protein expression incubated for 8 hrs by Western blot analysis. It is filed as functional, cell-based. The following applies: dose 1.5-6 µM. The procedure, abridged:
as §2

The subject of series [12] is MDA-MB-231. Description: Induction of apoptosis in human MDA-MB-231 cells assessed as increase in cleaved caspase-9 protein expression incubated for 8 hrs by Western blot analysis. The following applies: dose 1.5-6 µM. It is filed as functional, cell-based. An outline of the steps: as §2
Series [13] deals with MDA-MB-231. Put plainly: Induction of cell cycle arrest in human MDA-MB-231 cells assessed as accumulation at G2/M phase at 1.5 uM measured after 24 hrs by propidium iodide staining based flow cytometric method (reference value: 18.55%). The format is functional.
Series [14] concerns MDA-MB-231. Put plainly: Induction of cell cycle arrest in human MDA-MB-231 cells assessed as accumulation at G0/G1 phase at 2 uM measured after 24 hrs by propidium iodide staining based flow cytometric method (reference value: 45.71%). The format is functional.
A short description of series [15]: Induction of intracellular reactive oxygen species generation in human MDA-MB-231 cells assessed as proportion of FL1-H negative cells at 1.5 uM measured after 24 hrs by DCFH-DA staining based flow cytometry analysis (reference value: 52.2%). The format is functional, MDA-MB-23.
A short description of series [16]: Induction of intracellular reactive oxygen species generation in human MDA-MB-231 cells assessed as proportion of FL1-H negative cells at 2 uM pretreated with ROS scavenger, NAC for 2 hrs prior to incubation with compound and measured after 24 hrs by DCFH-DA staining based flow cytometry analysis (reference value: 52.2%). It is filed as functional, MDA-MB-23.

Series [17] is described as follows: Induction of intracellular reactive oxygen species generation in human MDA-MB-231 cells assessed as proportion of FL1-H positive cells at 1 uM measured after 24 hrs by DCFH-DA staining based flow cytometry analysis (reference value: 47.8%). It is filed as functional, MDA-MB-23.
A short description of series [18]: Induction of intracellular reactive oxygen species generation in human MDA-MB-231 cells assessed as proportion of FL1-H positive cells at 1.5 uM measured after 24 hrs by DCFH-DA staining based flow cytometry analysis (reference value: 47.8%). The format is functional, MDA-MB-23.

`COc1cc2cc(N)c(=O)oc2cc1OCCCOc1no[n+]([O-])c1S(=O)(=O)c1ccccc1`: the pIC50 in the series with A549 was 5.38; in the series on L02, 5.04. In addition, the Drug metabolism result in series [1] is on record as “Metabolite_Detected”. Moreover, the Activity entry was “Dose-dependent effect” in the series with MDA-MB-231 [2]; 3.75% with MDA-MB-231 [4]; 10.8% in the series on MDA-MB-231 [5]; 13.2% in the series on MDA-MB-231 [6]; 31.5% with MDA-MB-231 [7]; 35% in series [8]. In addition, the Activity result in the series on MDA-MB-231 [11] is “Dose-dependent effect”; in the series on MDA-MB-231 [12], “Dose-dependent effect”; in the series with MDA-MB-231 [13], 30.11%; with MDA-MB-231 [14], 38.05%; in [15], 17.3%; in series [16], 49%. The Activity worked out at 65% in [17] and 82.7% in series [18]. Besides, the viability at 1 µM in the series on MDA-MB-231 [3] stood at 87.9%. In the series on MDA-MB-231 [9], the “fold change (FC)” value is on record as 2.16. In addition, the result in the series with MDA-MB-231 [10] was Active.
